These results are taken from ChEMBL document CHEMBL1157181, “Novel antioxidant agents deriving from molecular combination of Vitamin C and NO-donor moieties” (Bioorg Med Chem, 2008).

Data set [1] relates to Hepatocyte. Nature of the data set: Antioxidant activity Wistar rat hepatocyte membrane assessed as Fe(3+)-ADP/NADPH-induced lipid peroxidation by TBA assay. In kind it is functional, cell-based. The method in brief:
(§1)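 Microsomes from male Wistar rat liver (180–200 g) in Tris-HCl/KCl pH 7.4 (2 mg protein/mL) with ADP 1 mM and FeCl3 50 μM, plus compound in DMSO (≤5%). Peroxidation started with NADPH 0.4 mM at 37 °C and sampled to 30 min. TBARS read at 543 nm against an MDA standard. Inhibition is taken from the 30-min plateau, with IC50 by nonlinear regression.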

For data set [2], the system named is Aorta. The data set can be described thus: Vasorelaxation activity in Wistar rat thoracic aorta assessed as inhibition of L-phenylephrine-induced contraction. In kind it is functional, tissue-based. The method in brief:
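Endothelium-denuded thoracic aorta strips from male Wistar rats (180–200 g) equilibrated 120 min and contracted with 1 μM L-phenylephrine. At plateau, cumulative concentrations of the test agent are added. EC50 is given ± SEM (μM).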

The test system of data set [3] is Aorta. Nature of the data set: Vasorelaxation activity in Wistar rat thoracic aorta assessed as inhibition of L-phenylephrine-induced contraction in presence of 1 uM 1H-[1,2,4]oxadiazolo[4,3-a]quinoxalin-1-one. The format is functional, tissue-based. The method in brief: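 Denuded Wistar rat aortic strips with 1 μM ODQ added to the bath 5 min before contraction with 1 μM L-phenylephrine. Cumulative relaxant concentrations are added at plateau, and EC50 is given ± SEM (μM).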

The nature of data set [4]: Dissociation constant, pKa of the compound. In kind it is physicochemical. The gist of the method: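 Potentiometric titration, at least four runs per compound, of about 1 mM aqueous solutions with ionic strength 0.15 M (KCl). Solutions acidified to pH 1.8 with 0.5 N HCl, then titrated with standardised 0.5 N KOH to pH 10.5, under argon at 25.0 ± 0.1 °C. For poorly soluble compounds, at least five titrations in 15-50 wt% methanol, extrapolated to zero cosolvent (Yasuda-Shedlovsky).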

The nature of data set [5]: Distribution coefficient, log D at pH 1.0 after 4 hrs by shake flask method. In kind it is physicochemical. To be noted: octanol/water. The gist of the method: (§2)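 Shake-flask n-octanol/buffer partition at room temperature, pH 1.0 (HCl) or pH 7.4 (phosphate), ionic strength 0.15 M KCl. Phases are presaturated by shaking for 4 h. Solute is about 0.1 mM in the aqueous phase, shaken about 20 min and centrifuged. Aqueous concentration is read by UV at λmax, with at least seven log D values per compound.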

Data set [6] can be described thus: Distribution coefficient, log D at pH 7.4 after 4 hrs by shake flask method. To be noted: octanol/water. In kind it is physicochemical. The gist of the method: as §2
The subject of data set [7] is Hepatocyte. Nature of the data set: Antioxidant activity Wistar rat hepatocyte membrane assessed as Fe(3+)-ADP/NADPH-induced lipid peroxidation at 1 mM by TBA assay. The format is functional, cell-based. The method in brief:
as §1

Data set [8] can be described thus: Distribution coefficient, log D at pH 7.4 after 4 hrs. The format is physicochemical. The following applies: octanol/water. The method in brief:
as §2

Data set [9] deals with Hepatocyte. The data set can be described thus: Antioxidant activity Wistar rat hepatocyte membrane assessed as Fe(3+)-ADP/NADPH-induced lipid peroxidation at 50 uM by TBA assay. The format is functional. The gist of the method: as §1

SMILES strings stand for the structures. Calls of active or inactive are those of the source. The rule behind the calls is not given here. Where only a bound is given, the exact number is not on record here.

By IC50 is commonly meant the midpoint of a concentration-inhibition curve. What is called EC50 is the midpoint of the concentration-response curve. In general, pKa refers to the pH at which an ionisable group is half protonated. As usually defined, the logD is the decadic logarithm of the distribution of all forms, ionised or not, between an organic phase and buffer at a given pH. Low values mean lower lipophilicity, high ones higher lipophilicity. For the compound `O=C1OC(C(O)CO)C(OCCCCCCO[N+](=O)[O-])=C1O` (configuration not stated), the IC50 in the data set on Hepatocyte [1] is 80 µM. The EC50 in the data set on Aorta [2] is 2.1 µM; in the data set with Aorta [3], over 100 µM. The compound also returned a pKa in [4] of 7.6. Also, the logD at 4 h in data set [5] was 0.86; in data set [6] it was 0.76.
On to `COC1=C(O)C(=O)O[C@@H]1[C@@H](O)CO`, for which, in the data set on Hepatocyte [1], the IC50 was over 1000 µM. This compound also gave a pKa in [4] of 7.54. Also, the figures for the logD at 4 h in [5] and in [6] were -1.41 and -1.61, respectively.
As for `O=C1OC(C(O)CO)C(OCCCOc2no[n+]([O-])c2-c2ccccc2)=C1O` (configuration not stated), in the data set with Hepatocyte [1], the IC50 is 17 µM. Also, the EC50 in the data set with Aorta [2] is 3.8 µM; in the data set with Aorta [3], 80.9 µM. The same compound had a pKa in [4] of 7.6. For the same compound, the logD at 4 h in [5] amounted to 1.53; in data set [6] it was 1.13.
`O=C1OC(C(O)CO)C(O)=C1OCCCOc1no[n+]([O-])c1-c1ccccc1` (configuration not stated): the half-maximal inhibitory concentration (IC50) with Hepatocyte [1] came to 392 µM. Further, the EC50 in the data set with Aorta [2] was 32 µM; with Aorta [3] it was over 100 µM. The compound further displayed a pKa in data set [4] of 3.44. Besides, the logD at 4 h in data set [5] is 1.71; in data set [6] it was -1.35.
As to `O=C1OC(C(O)CO)C(O)=C1OCCCO[N+](=O)[O-]` (configuration not stated), the result with Hepatocyte [7] was inactive. Also, in data set [4], the pKa turned out to be 3.19. Besides, the logD at 4 h in data set [5] is -0.26; in data set [8] it was under -2.
Regarding `O=C1O[C@H]([C@@H](O)CO)C(O)=C1O` [ASCORBIC ACID], in the data set with Hepatocyte [9], the Activity is listed as 77%. The compound further yielded a logD at 4 h in [5] of -1.65.
Regarding `NC(=O)c1c(COC2=C(O)C(=O)OC2C(O)CO)no[n+]1[O-]` (configuration not stated), the IC50 with Hepatocyte [1] was over 1000 µM. For the same compound, the results for the EC50 in the data set with Aorta [2] and in the data set with Aorta [3] were 6 µM and over 100 µM, respectively. The compound further showed a pKa in data set [4] of 7.07. Besides, the logD at 4 h is -0.99 in [5] and -1.44 in [6].
As to `O=C1OC(C(O)CO)C(OCCCCC(CO[N+](=O)[O-])O[N+](=O)[O-])=C1O` (configuration not stated), in the data set with Hepatocyte [1], the IC50 came out at 28 µM. Moreover, the concentration for a half-maximal effect (EC50) with Aorta [2] was 0.72 µM; in the data set with Aorta [3] it was over 100 µM. Also, the pKa in data set [4] was determined as 7.64. For the same compound, the logD at 4 h was 0.78 in data set [5] and 0.66 in data set [6].
As to `O=C1OC(C(O)CO)C(OCCCO[N+](=O)[O-])=C1O` (configuration not stated), the IC50 in the data set on Hepatocyte [1] stood at 454 µM. Moreover, the 50% effective concentration (EC50) was 55 µM in the data set with Aorta [2] and over 100 µM with Aorta [3]. Also, in [4], the pKa is 7.55. The logD at 4 h in data set [5] was -0.48; in [6] it was -0.55.
Take `COC1=C(O)[C@@H]([C@@H](O)CO)OC1=O`: in the data set with Hepatocyte [7], the outcome was inactive. For the same compound, the pKa in data set [4] is 3.23. Moreover, the logD at 4 h was -1.44 in data set [5] and under -2 in data set [8].
As for `O=C1OC(C(O)CO)C(OCCCOc2no[n+]([O-])c2S(=O)(=O)c2ccccc2)=C1O` (configuration not stated), in the data set on Hepatocyte [1], the IC50 amounted to 80 µM. Further, the EC50 with Aorta [2] was 0.034 µM; in the data set on Aorta [3], 7 µM. In [4], this compound had a pKa of 7.62. For the same compound, the logD at 4 h amounted to 1.18 in [5] and 0.98 in data set [6].
As for `O=C1OC(C(O)CO)C(O)=C1OCCCCCCO[N+](=O)[O-]` (configuration not stated), the IC50 in the data set on Hepatocyte [1] is over 1000 µM. Besides, the EC50 in the data set on Aorta [2] was 7.1 µM; with Aorta [3], over 100 µM. Besides, the pKa in [4] is 3.56. Moreover, the logD at 4 h was 0.84 in [5] and -1.93 in data set [6].
